In ChEMBL document CHEMBL1148529, “Isatin compounds as noncovalent SARS coronavirus 3C-like protease inhibitors” (J Med Chem, 2006):

Assays:
[1] = target: Replicase polyprotein 1a (Severe acute respiratory syndrome-related coronavirus) (UniProt P0C6U8); experiment: Inhibition of SARS CoV 3C-like protease at 100 uM
Replicase polyprotein 1a = Replicase polyprotein 1a (Severe acute respiratory syndrome-related coronavirus, UniProt P0C6U8); experiment: Inhibition of SARS CoV 3C-like protease
Trypsin = Trypsin (Homo sapiens, UniProt P07477+P07478+P35030); experiment: Inhibition of trypsin; format: protein assay
Outline: (§1)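 HPLC-based activity assay with substrate S0120 at 400 µM. Enzyme levels: papain 4.5 µM, chymotrypsin 0.45 µM, trypsin 0.23 µM. IC50 determined from HPLC measurements.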

[2] = target: T1, Human rhinovirus A protease (Human rhinovirus sp., UniProt Q4U254); experiment: Inhibition of human rhinovirus 14 3C protease; set-up: species or system rhinovirus B14
T1 sequence (Q4U254 whole entry): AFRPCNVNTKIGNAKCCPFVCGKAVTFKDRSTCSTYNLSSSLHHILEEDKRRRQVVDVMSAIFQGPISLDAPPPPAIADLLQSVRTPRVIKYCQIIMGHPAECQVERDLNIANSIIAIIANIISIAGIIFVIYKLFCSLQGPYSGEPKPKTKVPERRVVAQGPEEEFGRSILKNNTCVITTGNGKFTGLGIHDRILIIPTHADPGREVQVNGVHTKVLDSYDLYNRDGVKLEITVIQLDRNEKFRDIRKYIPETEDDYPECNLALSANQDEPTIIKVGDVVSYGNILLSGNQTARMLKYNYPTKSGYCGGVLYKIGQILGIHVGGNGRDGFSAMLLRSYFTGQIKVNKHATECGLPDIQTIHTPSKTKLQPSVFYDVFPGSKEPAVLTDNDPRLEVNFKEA

Chymotrypsinogen B = Chymotrypsinogen B (Homo sapiens, UniProt P17538); experiment: Inhibition of chymotrypsin; outline: as §1
Chain of Chymotrypsinogen B (P17538 34-164 limits assumed, other chains not shown): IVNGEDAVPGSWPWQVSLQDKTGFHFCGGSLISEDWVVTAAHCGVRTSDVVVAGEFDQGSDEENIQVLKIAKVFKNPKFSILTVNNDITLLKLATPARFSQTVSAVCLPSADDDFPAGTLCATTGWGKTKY
Chain of Chymotrypsinogen B (P17538 167-263 limits assumed, other chains not shown): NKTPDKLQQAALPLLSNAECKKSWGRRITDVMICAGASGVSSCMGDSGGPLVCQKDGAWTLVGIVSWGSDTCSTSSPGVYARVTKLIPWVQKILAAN

Papain = target: T2, Papain (Carica papaya, UniProt P00784); experiment: Inhibition of papain; outline: as §1
T2 sequence (P00784 whole entry): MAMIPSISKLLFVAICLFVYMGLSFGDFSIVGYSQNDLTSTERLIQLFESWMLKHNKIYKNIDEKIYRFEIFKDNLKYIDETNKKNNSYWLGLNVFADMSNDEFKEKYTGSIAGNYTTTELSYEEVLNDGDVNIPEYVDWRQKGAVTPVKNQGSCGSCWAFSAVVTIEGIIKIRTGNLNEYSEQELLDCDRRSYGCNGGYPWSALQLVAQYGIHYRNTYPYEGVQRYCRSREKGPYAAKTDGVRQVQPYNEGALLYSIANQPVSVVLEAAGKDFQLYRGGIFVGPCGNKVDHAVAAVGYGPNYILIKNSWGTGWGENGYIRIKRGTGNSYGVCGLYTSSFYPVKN

| SMILES | inhibition [1] [%] | further results |
| --- | --- | --- |
| COC(=O)c1ccc2c(c1)C(=O)C(=O)N2Cc1ccccc1 | < 25 | – |
| CCCN1C(=O)C(=O)c2cc(C(=O)O)ccc21 | < 25 | – |
| CCCN1C(=O)C(=O)c2cc(C(=O)OC)ccc21 | < 25 | – |
| CN1C(=O)C(=O)c2cc(I)ccc21 | < 25 | – |
| CN1C(=O)C(=O)c2cc(C(=O)O)ccc21 | < 25 | – |
| CCCCN1C(=O)C(=O)c2cc(C(=O)O)ccc21 | < 25 | – |
| O=C1C(=O)N(Cc2ccccc2)c2ccc(I)cc21 | – | IC50 (Replicase polyprotein 1a): 50 µM; Ki (Replicase polyprotein 1a): 50 µM |
| O=C(O)c1ccc2c(c1)C(=O)C(=O)N2Cc1ccc2ccccc2c1 | 46 | – |
| NC(=O)c1ccc2c(c1)C(=O)C(=O)N2Cc1ccccc1 | – | IC50 (Replicase polyprotein 1a): 12.5 µM |
| NC(=O)c1ccc2c(c1)C(=O)C(=O)N2Cc1ccc2ccccc2c1 | – | IC50 (Trypsin): 352 µM; IC50 [2]: 0.004 µM; IC50 (Chymotrypsinogen B): 34 µM; IC50 (Papain): 11 µM |
| CN1C(=O)C(=O)c2cc(C(N)=O)ccc21 | – | IC50 (Replicase polyprotein 1a): 71 µM; Ki (Replicase polyprotein 1a): 71 µM |
| COC(=O)c1ccc2c(c1)C(=O)C(=O)N2Cc1ccc2ccccc2c1 | < 25 | – |
| O=C1Nc2ccc(C(=O)O)cc2C1=O | < 25 | – |
| CCCCN1C(=O)C(=O)c2cc(C(=O)OC)ccc21 | < 25 | – |
| CCCN1C(=O)C(=O)c2cc(I)ccc21 | 25 | – |
| O=C1Nc2ccc(I)cc2C1=O | < 25 | – |
| COC(=O)c1ccc2c(c1)C(=O)C(=O)N2C | < 25 | – |
| NC(=O)c1ccc2c(c1)C(=O)C(=O)N2 | < 25 | – |
| O=C(O)c1ccc2c(c1)C(=O)C(=O)N2Cc1ccccc1 | < 25 | – |
